ChEMBL document CHEMBL4028850, “Identification and Optimization of Pyrrolo[3,2-d]pyrimidine Toll-like Receptor 7 (TLR7) Selective Agonists for the Treatment of Hepatitis B” (J Med Chem, 2017)

How the values were obtained:
[1] = Intrinsic clearance in dog liver microsomes at 1 uM after 60 mins; assay type: ADME, Canis lupus familiaris, microsome; settings: read-out: CLH
[2] = Cmax in Sprague-Dawley rat at […], iv or 10 mg/kg, po measured after 1 hr post dose; assay type: ADME, organism-based; settings: in vivo
[3] = Tmax in cynomolgus monkey at 3 mg/kg administered via oral gavage measured up to 72 hrs post dose; assay type: ADME, organism-based, Macaca fascicularis; settings: in vivo
In short: (§1)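 Cynomolgus monkeys (five per dose) given single oral gavage doses of 1, 3 or 10 mg/kg; dose levels in different animals, staggered by 3 days. Blood sampled pre-dose and at 0.25, 0.5, 1, 2, 4, 8, 24, 48 and 72 h for plasma compound levels, cytokines (ELISA or Luminex) and gene expression (microarray); clinical signs, body weight and temperature monitored.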

[4] = Oral bioavailability in cynomolgus monkey at 1 to 10 mg/kg administered via gavage measured up to 72 hrs post dose; assay type: ADME, organism-based, Macaca fascicularis; settings: in vivo
[5] = Intrinsic clearance in mouse liver microsomes at 1 uM after 60 mins; assay type: ADME, microsome; settings: read-out: CLH
[6] = Tmax in dog at 1 mg/kg, po; assay type: ADME, organism-based, Canis lupus familiaris; settings: in vivo
[7] = Intrinsic clearance in cynomolgus monkey hepatocytes assessed per million cells at 1 uM up to 120 mins; assay type: ADME, cell-based, Macaca fascicularis, Hepatocyte; settings: read-out: CLH
[8] = Tmax in C57Bl/6 mouse plasma at 0.3 to 10 mg/kg, po by LC-MS analysis; assay type: ADME, organism-based
In short: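 Healthy fasted female C57Bl/6 mice, groups of 9, single oral dose 0.3, 1, 3 or 10 mg/kg. Blood at 0.5 h; three mice per group killed at 1, 2 or 4 h for plasma and liver compound (LC-MS) and ISG expression by RT-qPCR as fold change versus vehicle.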

[9] = Cmax in cynomolgus monkey at 10 mg/kg administered via oral gavage measured up to 72 hrs post dose; assay type: ADME, organism-based, Macaca fascicularis; design: dose 10 mg/kg, route oral; settings: in vivo
[10] = Cmax in C57Bl/6 mouse liver at 0.3 mg/kg, po measured after 0.5 hrs by LC-MS analysis; assay type: ADME, organism-based; design: dose 0.3 mg/kg, route oral
In short: (§2)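 Female fasted C57Bl/6 mice, nine per dose, got a single oral dose of 0.3, 1, 3 or 10 mg/kg. Blood was drawn at 0.5 h. Three mice per group were sacrificed at 1, 2 or 4 h for plasma and liver compound levels by LC-MS, and mean maximum levels are reported.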

[11] = AUC (0 to last) in cynomolgus monkey at 3 mg/kg administered via oral gavage measured up to 72 hrs post dose; assay type: ADME, organism-based, Macaca fascicularis; design: dose 3 mg/kg, time 0 - last, route oral; settings: in vivo
[12] = Tmax in cynomolgus monkey at 1 mg/kg administered via oral gavage measured up to 72 hrs post dose; assay type: ADME, organism-based, Macaca fascicularis; settings: in vivo; in short: as §1
MDR1 = assay: Apparent permeability across apical to basolateral side in MDCK cells expressing human MDR1 at 5 uM by LC-MS/MS analysis; assay type: ADME, cell-based, Canis lupus familiaris; settings: dog
In short: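 MDCK cells transfected with human MDR1 were grown as confluent monolayers. 5 µM compound was added apically or basolaterally, with or without the P-gp inhibitor GF120918. Appearance on the opposite side was measured by LC-MS/MS to give Papp; efflux ratio = B→A/A→B without inhibitor.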

[13] = Cmax in C57Bl/6 mouse plasma at 3 mg/kg, po measured after 0.5 hrs by LC-MS analysis; assay type: ADME, organism-based; design: dose 3 mg/kg, route oral; in short: as §2
Rattus norvegicus = assay: Drug level in Sprague-Dawley rat systemic circulation at […], iv or 10 mg/kg, po; assay type: ADME, organism-based; settings: in vivo, BLD = below limit of detection
[14] = Intrinsic clearance in dog hepatocytes assessed per million cells at 1 uM up to 120 mins; assay type: ADME, cell-based, Canis lupus familiaris, Hepatocyte; settings: read-out: CLH
[15] = Intrinsic clearance in rat hepatocytes assessed per million cells at 1 uM up to 120 mins; assay type: ADME, cell-based, Hepatocyte; settings: read-out: CLH
[16] = AUC (0 to last) in cynomolgus monkey at 10 mg/kg administered via oral gavage measured up to 72 hrs post dose; assay type: ADME, organism-based, Macaca fascicularis; design: dose 10 mg/kg, route oral, time 0 - last; settings: in vivo
[17] = Cmax in C57Bl/6 mouse liver at 10 mg/kg, po measured after 0.5 hrs by LC-MS analysis; assay type: ADME, organism-based; design: dose 10 mg/kg, route oral; in short: as §2
[18] = Cmax in cynomolgus monkey at 1 mg/kg administered via oral gavage measured up to 72 hrs post dose; assay type: ADME, organism-based, Macaca fascicularis; design: dose 1 mg/kg, route oral; settings: in vivo
[19] = Cmax in C57Bl/6 mouse plasma at 0.3 mg/kg, po measured after 0.5 hrs by LC-MS analysis; assay type: ADME, organism-based; design: dose 0.3 mg/kg, route oral; in short: as §2
[20] = Activation of NFkappaB (unknown origin) expressed in HEK293 cells after 6 hrs luciferase reporter gene assay; assay type: cell-based; settings: human
In short: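 HEK293 cells were transfected with the NFκB-luciferase reporter alone, with no TLR vector, to detect direct NFκB activation.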

[21] = Tmax in cynomolgus monkey at 1 to 10 mg/kg administered via oral gavage measured up to 72 hrs post dose; assay type: ADME, organism-based, Macaca fascicularis; settings: in vivo; in short: as §1
[22] = Cmax in C57Bl/6 mouse liver at 1 mg/kg, po measured after 0.5 hrs by LC-MS analysis; assay type: ADME, organism-based; design: dose 1 mg/kg, route oral; in short: as §2
Liver = assay: Drug level in Sprague-Dawley rat liver at […], iv or 10 mg/kg, po; assay type: ADME, organism-based; settings: in vivo, BLD = below limit of detection
[23] = Ratio of drug uptake in liver to plasma in C57Bl/6 mouse at 0.3 to 10 mg/kg, po by LC-MS analysis; assay type: ADME, organism-based
In short: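 Healthy fasted female C57Bl/6 mice, 9 per dose group, given a single oral dose of 0.3, 1, 3 or 10 mg/kg. Blood taken at 0.5 h. At 1, 2 or 4 h, three mice per group were sacrificed and plasma and liver compound levels were measured by LC-MS.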

[24] = Intrinsic clearance in human liver microsomes at 1 uM after 60 mins; assay type: ADME, microsome; settings: read-out: CLH
[25] = Intrinsic clearance in mouse hepatocytes assessed per million cells at 1 uM up to 120 mins; assay type: ADME, cell-based, Hepatocyte; settings: read-out: CLH
[26] = Cmax in dog at 1 mg/kg, po; assay type: ADME, organism-based, Canis lupus familiaris; design: dose 1 mg/kg, route oral; settings: in vivo
[27] = Plasma concentration in dog at 1 mg/kg, po measured after 4 hrs post dose; assay type: ADME, organism-based, Canis lupus familiaris
[28] = Cmax in C57Bl/6 mouse plasma at 1 mg/kg, po measured after 0.5 hrs by LC-MS analysis; assay type: ADME, organism-based; design: dose 1 mg/kg, route oral; in short: as §2
[29] = Cmax in C57Bl/6 mouse liver at 3 mg/kg, po measured after 0.5 hrs by LC-MS analysis; assay type: ADME, organism-based; design: dose 3 mg/kg, route oral; in short: as §2
[30] = Intrinsic clearance in cynomolgus monkey liver microsomes at 1 uM after 60 mins; assay type: ADME, Macaca fascicularis, microsome; settings: read-out: CLH
[31] = Tmax in cynomolgus monkey at 10 mg/kg administered via oral gavage measured up to 72 hrs post dose; assay type: ADME, organism-based, Macaca fascicularis; settings: in vivo; in short: as §1
[32] = Intrinsic clearance in rat liver microsomes at 1 uM after 60 mins; assay type: ADME, microsome; settings: read-out: CLH
[33] = Cmax in cynomolgus monkey at 3 mg/kg administered via oral gavage measured up to 72 hrs post dose; assay type: ADME, organism-based, Macaca fascicularis; design: dose 3 mg/kg, route oral; settings: in vivo
[34] = Cmax in guinea pig up to […], iv; assay type: ADME, organism-based, Cavia porcellus; design: dose 4.9 mg/kg, route intravenous; settings: in vivo
[35] = Cmax in C57Bl/6 mouse plasma at 10 mg/kg, po measured after 0.5 hrs by LC-MS analysis; assay type: ADME, organism-based; design: dose 10 mg/kg, route oral; in short: as §2
[36] = Intrinsic clearance in human hepatocytes assessed per million cells at 1 uM up to 120 mins; assay type: ADME, cell-based, Hepatocyte; settings: read-out: CLH

microsomal CLint at 1 µM [1]: 44 µL/min/mg
Cmax [2]: 314 ng/mL
Tmax [3]: 30 to 120 min
bioavailability [4]: < 1%
microsomal CLint at 1 µM [5]: 55 µL/min/mg
Tmax [6]: 30 min
hepatocyte CLint at 1 µM [7]: 80 µL/min/1e6 cells
Tmax [8]: 30 to 60 min
Cmax [9]: 23.4 ng/mL
Cmax [10]: 6.8 ng/g
AUC(0-t) at 72 h [11]: 26.7 ng·h/mL
Tmax [12]: 60 to 120 min
Papp A→B at 5 µM (MDR1): 41 ×10⁻⁶ cm/s
Cmax [13]: 2.8 ng/mL
Drug uptake (Rattus norvegicus): Bld
hepatocyte CLint at 1 µM [14]: 7 µL/min/1e6 cells
hepatocyte CLint at 1 µM [15]: > 277 µL/min/1e6 cells
AUC(0-t) at 72 h [16]: 57.5 ng·h/mL
Cmax [17]: 152 ng/g
Cmax [18]: 4.12 ng/mL
Cmax [19]: 3.7 ng/mL
MEC [20]: > 25 µM
Tmax [21]: 15 to 120 min
Cmax [22]: 6.3 ng/g
Drug uptake (Liver): Bld
Kp [23]: 2
microsomal CLint at 1 µM [24]: 25 µL/min/mg
hepatocyte CLint at 1 µM [25]: 19 µL/min/1e6 cells
Cmax [26]: 125 ng/mL
concentration at 4 h [27]: 10 ng/mL
Cmax [28]: 7.1 ng/mL
Cmax [29]: 23 ng/g
microsomal CLint at 1 µM [30]: 87 µL/min/mg
Tmax [31]: 30 to 120 min
microsomal CLint at 1 µM [32]: > 346 µL/min/mg
Cmax [33]: 11.2 ng/mL
Cmax [34]: 9700 ng/mL
Cmax [35]: 72.9 ng/mL
hepatocyte CLint at 1 µM [36]: 6 µL/min/1e6 cells
Compound: Cc1cc(COc2nc(N)nc3ccn(Cc4ccccn4)c23)no1
